The results in this text go back to ChEMBL document CHEMBL1122568, “Synthesis and anticonvulsant activity of some substituted lactams and amides” (J Med Chem, 1984).

Data set [1] deals with Mus sp. Description: Anticonvulsant activity was evaluated by maximal electroshock induced convulsion test and was determined 30 min after subcutaneous administration. Format: functional. (In general: The maximal electroshock test induces tonic seizures with an electrical stimulus.)
Data set [2] deals with Mus sp. Description: Anticonvulsant activity was evaluated by metrazole-induced convulsion test and was determined 30 min after subcutaneous administration. Format: functional. In a few lines:
(§1)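 Secondary evaluation in mice. Compound was given intraperitoneally in 30% polyethylene glycol 400. Median effective dose (ED50) was determined against maximal electroshock (MES) or subcutaneous Metrazol (scMet) convulsions. Median toxic dose (TD50) was determined by the rotorod test. All were read 30 min after dosing.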

Data set [3] has as its system Mus sp. Briefly: (§2) Anticonvulsant activity was evaluated by rotarod toxicity test and was determined 30 min after subcutaneous administration. Format: organism-based. The following applies: in vivo, sc, 0.5 h. For orientation: In the rotarod test animals must keep their balance on a rotating rod.
The subject of data set [4] is Mus musculus. Briefly: Number of animal protected out of 1 was evaluated by metrazole-induced convulsion test at 30 min after subcutaneous administration of >300 mg/kg. Format: functional. The procedure, abridged: (§3)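 Preliminary screen in small groups of mice (1-4) at 30, 100 and 300 mg/kg. Protection against MES or scMet convulsions, or rotorod toxicity, was scored at 30 min and 4 h after dosing. The smallest dose giving activity was recorded for each test.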

In data set [5] the test system is Mus sp. Briefly: Number of animals protected out of 1 was evaluated by maximal electroshock induced convulsion test at 30 min after subcutaneous administration of >300 mg/kg. Format: functional. In a few lines: as §3
For data set [6], the system named is Mus sp. Description: Number of animals protected out of 4 was evaluated by rotarod toxicity test and was determined 30 min t 30 min after subcutaneous administration of >300 mg/kg. Format: functional. The procedure, abridged: as §3
The subject of data set [7] is Mus musculus. Description: Anticonvulsant activity was evaluated by maximal electroshock induced convulsion test after subcutaneous administration. Format: functional. The following applies: sc.
The nature of data set [8]: Anticonvulsant activity was evaluated by rotarod toxicity test after subcutaneous administration. Format: organism-based. The settings on record: mouse, in vivo, sc.
Data set [9] has as its system Mus musculus. Briefly: Anticonvulsant activity was evaluated by metrazole-induced convulsion test after subcutaneous administration. Format: functional. The following applies: sc. In a few lines:
as §1

Data set [10] has as its system Mus musculus. Briefly: Number of animal protected out of 1 was evaluated by metrazole-induced convulsion test at 30 min after subcutaneous administration of 30 mg/kg. Format: functional. The procedure, abridged: as §3
The subject of data set [11] is Mus musculus. Description: Number of animals protected out of 1 was evaluated by maximal electroshock induced convulsion test at 30 min after subcutaneous administration of 300 mg/kg. Format: functional. The procedure, abridged: as §3
A short description of data set [12]: Anticonvulsant activity was evaluated by rotarod toxicity test after subcutaneous administration. Format: organism-based. The settings on record: mouse, in vivo, sc.
Data set [13] deals with Mus musculus. Description: Anticonvulsant activity was evaluated by rotarod toxicity test and was determined 30 min after administration. Format: organism-based. The following applies: in vivo, 0.5 h. The procedure, abridged:
as §1

In data set [14] the test system is Mus musculus. Description: Number of animals protected out of 1 was evaluated by rotarod toxicity test and was determined 30 min t 30 min after subcutaneous administration of >300 mg/kg. Format: functional.
The test system of data set [15] is Mus musculus. Description: Number of animal protected out of 4 was evaluated by metrazole-induced convulsion test at 30 min after subcutaneous administration of >300 mg/kg. Format: functional. The procedure, abridged: as §3
For data set [16], the system named is Mus musculus. Briefly: Number of animals protected out of 4 was evaluated by maximal electroshock induced convulsion test at 30 min after subcutaneous administration of >300 mg/kg. Format: functional. In a few lines:
as §3

Data set [17] can be described thus: as §2. The settings on record: mouse, in vivo, sc. Format: organism-based.
The subject of data set [18] is Mus musculus. Briefly: Anticonvulsant activity was evaluated by maximal electroshock induced convulsion test after subcutaneous administration. The following applies: sc. Format: functional.

For the molecule `O=C1NCCCC1(O)c1ccccc1` (centres undefined), the Activity in [1], in data set [2] and in [3] was over 300 mg/kg in each case. Further, the “No. of animals protected” value in [4], in data set [5] and in [6] was 0 throughout.
Broadly, the ED50 is the dose at which the effect has come halfway, by size or by number of responders. In general, TD50 refers to the 50% point of the dose-response relation for the toxic effect studied. Lower therefore signals greater toxicity. Regarding `CCCC(C)(COC(N)=O)COC(N)=O` [MEPROBAMATE], the ED50 in [7] was 120 mg/kg; in data set [9], 31.5 mg/kg. Moreover, the TD50 in data set [8] was found to be 125 mg/kg.
As to `CCOC(=O)N1CCCC(O)(c2ccccc2)C1=O` (centres undefined), the Activity is 300 mg/kg in [1], 30 mg/kg in data set [2] and over 300 mg/kg in data set [3]. In addition, the “No. of animals protected” value in [10] was 1; in [11] it was 1; in data set [6], 0. Further, the ED50 in data set [7] was 132 mg/kg; in data set [9], 124 mg/kg. Moreover, the TD50 in data set [12] was 451 mg/kg.
As to `CCOC(=O)N1CCCC(N)(c2ccccc2)C1=O` (centres undefined), the Activity in data set [1], in [2] and in [13] was 300 mg/kg each time. In addition, the “No. of animals protected” value in data set [4] amounted to 1; in data set [5] it was 1; in data set [6], 4.
For `O=C(CBr)OC1(c2ccccc2)CCCNC1=O` (centres undefined), the Activity is over 300 mg/kg in [1], 300 mg/kg in data set [2] and over 300 mg/kg in data set [13].
On to `CCC(OCc1ccccc1)(C(=O)NC)c1ccccc1` (centres undefined), for which the Activity in data set [1], in data set [2] and in [3] was over 300 mg/kg each time. The “No. of animals protected” value in data set [4], in data set [5] and in data set [6] was 0 in each case.
On to `CCOC(=O)N(C)C(=O)C(CC)(OCc1ccccc1)c1ccccc1` (centres undefined), for which the Activity in data set [1], in data set [2] and in [3] was over 300 mg/kg in each case. The “No. of animals protected” value in data set [4], in data set [5] and in data set [14] was 0 in each case.
As to `CCCC(C)OC(=O)N1CCCC(O)(c2ccccc2)C1=O` (centres undefined), the Activity in data set [1] was 300 mg/kg; in [2] it was 300 mg/kg; in data set [3], over 300 mg/kg. In addition, the “No. of animals protected” value in data set [15] stood at 1; in [5], 1; in data set [6] it was 0.
As to `CCOC(=O)N1CCCC(OCC2CCCCC2)(c2ccccc2)C1=O` (centres undefined), the Activity in data set [1], in data set [2] and in [3] was over 300 mg/kg each time. The “No. of animals protected” value in data set [4], in [5] and in data set [6] was 0 each time.
Regarding `CCOC(=O)N1CCCC(Cl)(c2ccccc2)C1=O` (centres undefined), the Activity in [1] is over 300 mg/kg; in [2], 300 mg/kg; in data set [3], over 300 mg/kg.
In the case of `O=C(CCCl)NCc1ccccc1` [BECLAMIDE], the values for the ED50 in data set [7] and in [9] were 185 mg/kg and 117 mg/kg, respectively. In [12], this molecule registered a TD50 of 278 mg/kg.
In data set [9], `CCCC(CCC)C(=O)O` [VALPROIC ACID] registered an ED50 of 149 mg/kg.
Take `CCOC(=O)N1CCCC(OC)(c2ccccc2)C1=O` (centres undefined): the Activity in [1] is 300 mg/kg; in [2] it was 300 mg/kg; in [3], over 300 mg/kg. Also, the ED50 was found to be 225 mg/kg in data set [7] and 124 mg/kg in data set [9]. Besides, the entries for the “No. of animals protected” value in data set [4], in data set [16] and in data set [6] were 1, 2 and 0, respectively. The molecule further displayed a TD50 in data set [12] of over 300 mg/kg.
For the molecule `CCOC(=O)NCCCC(O)(C(=O)OC)c1ccccc1` (centres undefined), the Activity in data set [1], in [2] and in [3] was over 300 mg/kg throughout. Moreover, the “No. of animals protected” value in data set [4], in data set [5] and in data set [14] was 0 throughout.
With `CCOC(=O)N1CCCC(OC(C)=O)(c2ccccc2)C1=O` (centres undefined), the Activity in data set [1], in [2] and in data set [13] was over 300 mg/kg each time. The “No. of animals protected” value in data set [4], in data set [5] and in data set [6] was 0 each time.
As to `COC1(c2ccccc2)CCCNC1=O` (centres undefined), the Activity in [1] stood at 100 mg/kg; in data set [2], 300 mg/kg; in [3] it was 300 mg/kg. This molecule gave a TD50 at 0.5 h in data set [17] of 239 mg/kg. Also, the ED50 in [7] was determined as 121 mg/kg; in [9] it was 49.6 mg/kg. In addition, the “No. of animals protected” value in data set [15] worked out at 4; in data set [5], 1; in data set [6], 4.
For `CCOC(=O)N1CCCC(c2ccccc2)C1=O` (centres undefined), the Activity in data set [1], in [2] and in data set [3] was over 300 mg/kg in each case. The “No. of animals protected” value in [4], in [5] and in [6] was 0 in each case.
As to `CN1CCCC(O)(c2ccccc2)C1=O` (centres undefined), the Activity in [1] is 100 mg/kg; in data set [2], 300 mg/kg; in [13], over 300 mg/kg. Besides, the results for the ED50 in data set [7] and in [9] were 84.4 mg/kg and 128 mg/kg, respectively. In addition, the “No. of animals protected” value was 4 in [15], 1 in [5] and 0 in data set [6]. The molecule also gave a TD50 in [12] of 350 mg/kg.
`NC(=O)NC(=O)Cc1ccccc1` [PHENACEMIDE] displayed an ED50 in data set [18] of 87.3 mg/kg. In data set [8], this molecule displayed a TD50 of 421 mg/kg.
As to `O=C(CCl)N1CCCC(O)(c2ccccc2)C1=O` (centres undefined), the Activity in data set [1], in data set [2] and in [3] was over 300 mg/kg throughout.
`CCC(O)(C(=O)NC)c1ccccc1` (centres undefined): the Activity in data set [1] is 300 mg/kg; in data set [2] it was over 300 mg/kg; in data set [3], over 300 mg/kg. In addition, the “No. of animals protected” value is on record as 0 in data set [4], 1 in data set [5] and 0 in data set [6].
